The entries come from a sample that favours hits as a whole.
WNV NS2B-NS3 inh: inhibitors of WNV NS2B-NS3 protease, primary screen, biochemical, fluorogenic substrate. Genome polyprotein (West Nile virus), P06935. 65,000 tested, 0.18% active. fluorogenic substrate Ex360/Em465; stronger effect = lower value. z-score (test concentration not listed); in the data active means z-score below about -3
Target sequence (P06935 1371-1501 limits assumed): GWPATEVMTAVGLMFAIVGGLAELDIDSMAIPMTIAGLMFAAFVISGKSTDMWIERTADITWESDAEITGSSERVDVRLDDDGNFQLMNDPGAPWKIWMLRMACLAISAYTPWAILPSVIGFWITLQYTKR
Target sequence (P06935 1502-1679 limits assumed): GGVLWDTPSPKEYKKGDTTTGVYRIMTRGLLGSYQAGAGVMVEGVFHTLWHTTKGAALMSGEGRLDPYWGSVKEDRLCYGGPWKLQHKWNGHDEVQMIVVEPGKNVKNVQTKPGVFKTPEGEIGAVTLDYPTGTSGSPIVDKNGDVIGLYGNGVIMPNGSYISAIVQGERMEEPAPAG
E coli WT exp: growth inhibitors of wild-type E. coli, primary screen, strain BW25113, expanded library, OD600 | OD600 absorbance | growth inhibition, % at 100 µM | 98,000 tested, 0.15% active;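 active means growth inhibition above about 50% at one test dose, limit read from the data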;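 further: growth measured after 20 h incubation at 37 °C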
tolC growth inh: growth inhibitors of E. coli tolC mutant, primary screen, strain BW25113 ΔtolC::kan, 384-well; growth inhibition, % at 10 µM (by protocol); OD615; AID 573, 2007; 65,000 tested, 2.2% active;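 active means growth inhibition at or above a cutoff equal to the mean over every tested compound plus 3 SD, cut at about 60% in these data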;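 further: growth measured after 20 h incubation at 37 °C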
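System: E. coli ΔtolC::kan strain BW25113; Buffer or medium: LB broth supplemented with 50 µg/mL kanamycin; Compound: 10 µM final, single dose; Incubation: bacterial growth with compound for 20 h at 37 °C; Signal: A615 absorbance measurement; Evaluation: growth inhibition in percent.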
TNAP act DEA: human TNAP enzyme activators, primary screen, biochemical, luminescent, intermediate phosphate acceptor level; Alkaline phosphatase, tissue-nonspecific isozyme (Homo sapiens), P05186; purified TNAP, CDP-star luminescence, 100 mM DEA, 30 min; stronger effect = higher value; scale: 0 levamisole-inhibited, 1 vehicle-only enzyme; activation factor at 20 µM; 64,000 tested, under 10 active;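 active means activation factor of at least 2 at 20 µM, relative to controls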
BAP1 block: inhibitors of BAP1 deubiquitinase, primary screen, biochemical, Ub-AMC fluorescence, kinetic; Ubiquitin carboxyl-terminal hydrolase BAP1 (Homo sapiens), Q92560; recombinant BAP1, Ub-AMC hydrolysis fluorescence kinetic; stronger effect = lower value; calls only at 20 µM; 72,000 tested, 0.48% active; AID 436, 2006;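 active means activity remaining at or below 50% of control, provided the compound also passes the data quality filters; inactive means the rest, including low values that fail the filters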;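 further: 100% = DMSO wells rate and 0% = substrate alone blank rate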
An asterisk follows results filed as active; i = inactive; · = no result given; + = active, no number.

SMILES	WNV NS2B-NS3 inh	E coli WT exp	tolC growth inh	TNAP act DEA	BAP1 block
Cc1cc(Cl)ccc1NC(=O)CSc1nnc(Cc2cccs2)n1Cc1ccco1	-0.48	-7.0	74.6*	0.8	i
Clc1ccc(Cl)c(-c2nn3c(COc4ccccc4)nnc3s2)c1	-0.36	-1.0	96.2*	0.8	·
COc1cccc(C2CC(c3cccc(C)c3)n3ncnc3N2)c1 (configuration not stated)	0.64	0.0	22.1	1	i
CN(C)Cc1nc2c(c(=O)[nH]1)C1(CCCCC1)Cc1ccccc1-2	-0.82	3.0	61.8*	1.2	i
CCCOc1ccc(C(=O)N2CCN(c3ccc(NC(=O)CC)cc3Cl)CC2)cc1	-0.21	-12.0	63.4*	0.9	·
CCCn1nnc(NC(=O)COc2ccc(Cl)cc2)n1	0.61	23.0	-4.3	0.9	i
NC(N)=N/N=C/c1ccc(OCc2ccccc2Cl)cc1	·	99.0*	·	·	·
CCOC(=O)c1ccccc1NC(=O)CSc1nnnn1C1CCCCC1	-0.32	-11.0	72.2*	0.9	i
CCC1CCCCN1c1nc(-c2ccncc2)nc2ccccc12 (configuration not stated)	-0.39	-14.0	-3.5	0.8	i
COC(=O)C1=C(CSc2nc3ccccc3o2)NC(=O)NC1c1cc(C)ccc1C (configuration not stated)	0.43	10.0	85.9*	0.9	i
CC(C)NCc1c(O)c(Br)cc2oc3c(c12)CCCC3	-3.96*	-16.0	13.9	1	i
Cc1ccc(-c2nc3ccccc3s2)cc1NC(=O)c1ccccc1Cl	·	·	·	·	i
COC(=O)C1=C(C)NC2=C(C(=O)CCC2)C1c1cc(Cl)c(O)c(OC)c1 (configuration not stated)	·	·	·	·	i
CCc1ccc2oc(=O)cc(CN(C)Cc3ccccc3)c2c1	0.32	-7.0	100.0*	0.9	i
O=C(CS(=O)(=O)c1ccccc1)Nc1nc(-c2ccccc2)cs1	-0.28	-5.0	100.0*	1	i
O=C1CC(c2ccco2)CC2=C1C1c3ccccc3C(=O)N1c1ccccc1N2 (configuration not stated)	-0.4	-1.0	88.8*	0.9	i
COc1ccccc1N1CCN(C(=O)c2cc(-c3ccc(Cl)cc3)on2)CC1	0.63	-5.0	53.6	1	i
Clc1cnc(C(Cl)(Cl)Cl)c(Cl)c1Cl	·	·	·	·	i
CCOC(=O)c1cc([N+](=O)[O-])sc1NC(=O)c1ccc(S(=O)(=O)N2CC(C)CC(C)C2)cc1 (configuration not stated)	·	·	·	·	i
Cc1ccccc1S(=O)(=O)Cc1ccc(C(=O)NCc2cccnc2)o1	0.23	-2.0	-9.6	0.9	i
Cc1cccc(S(=O)(=O)C(C#N)c2nc3ccccc3nc2N2CC(C)OC(C)C2)c1 (configuration not stated)	1.09	-4.0	62.3*	1	i
Clc1ccc(OCc2nnc(-c3ccccc3Br)o2)c(Cl)c1	-0.06	-7.0	10.3	0.9	i
Cc1cccc(C)c1NC(=O)C(c1cccs1)N(Cc1ccco1)C(=O)Cn1nnc2ccccc21 (configuration not stated)	-0.18	-12.0	64.3*	1	i
CCOC(=O)C1=C(CC)NC2=C(C(=O)CCC2)C1c1ccc(N(CC)CC)cc1 (configuration not stated)	·	·	·	·	i
O=C(Nc1nc(-c2cccs2)cs1)c1ccc(Cl)cc1	·	-12.0	·	·	·
SMILES	WNV NS2B-NS3 inh	E coli WT exp	tolC growth inh	TNAP act DEA	BAP1 block
CCOC(=O)c1c(NC(=O)C2CCCC2)sc2c1CCC(CC)C2 (configuration not stated)	·	·	·	·	i
COC(=O)c1ccc(Oc2nc(N3CCCCC3)nc(N3CCOCC3)n2)cc1	-0.69	-5.0	65.7*	1	i
COc1ccc(OC)c(C2C(C(=O)OC3CCCC3)=C(C)NC3=C2C(=O)CC(C)(C)C3)c1 (configuration not stated)	·	·	·	·	i
Oc1ccc(-c2[nH]ncc2Oc2ccccc2)c(O)c1O	·	·	·	·	i
C=Cc1c(C)c2cc3[nH]c(cc4nc(cc5nc(cc1[nH]2)C(C)=C5CCC(=O)O)C(CCC(=O)O)=C4C)c(C)c3C=C	·	·	·	·	+
CC(C)N(CCC(=O)c1ccc2ccccc2c1)Cc1ccccc1	·	·	·	·	+
COCCn1nnnc1C(c1ccccn1)N1CCN(c2cc(Cl)ccc2C)CC1 (configuration not stated)	·	7.0	·	·	·
CC(C)(C)c1ccc(Cn2nnc3c(=O)[nH]c(C4CCN(C(=O)Cc5cccs5)CC4)nc32)cc1	-1.08	0.0	-3.2	0.9	i
COc1ccccc1-c1nnc(NC(=O)c2ccc(S(=O)(=O)N(C)C)cc2)o1	1.86	0.0	96.0*	1	i
c1cncc(-c2nc3c4ccccc4nc(N4CCC(N5CCCCC5)CC4)n3n2)c1	0.14	·	-0.2	0.9	i
CCn1c(C)[n+](CC)c2ccc(S(N)(=O)=O)cc21	·	·	·	·	i
Cc1cccc(Nc2nc(N3CCCC3)nc(N3CCCC3)n2)c1	·	-1.0	·	·	·
CCCc1cc(C(=O)Cc2ccc(C(=O)OCC)o2)c(O)cc1O	1.01	12.0	65.5*	0.9	i
COc1cc(OC)cc(-n2nnnc2SCC(=O)N2CCCc3ccccc32)c1	0.91	-10.0	84.4*	0.9	i
Cn1c(=O)c2c(SCc3cccnc3)nc(CC(C)(C)C)nc2n(C)c1=O	-0.53	-18.0	97.4*	0.9	i
Cc1ccc(-n2c(SCC(N)=O)nnc2-c2ccc(S(=O)(=O)N3CCCCC3)cc2)c(C)c1	·	-1.0	·	·	·
CC1CCCCN1c1nc(-c2ccncc2)nc2ccccc12 (configuration not stated)	1.1	5.0	100.0*	0.9	i
COc1ccc(/C=N/n2c(SC)nnc2-c2ccccc2)c(OC)c1OC	-0.35	1.0	21.8	0.9	i
Cc1nc2ccc(C(C(F)(F)F)(C(F)(F)F)C(F)(F)F)cc2[nH]1	-0.99	3.0	99.5*	1	i
CCc1c(O)nc(SCc2ccccc2)n(C(C)CC)c1=O (configuration not stated)	-0.23	8.0	70.1*	0.9	i
Cc1cc(C)c2cc(CN(CCO)C(c3nnnn3Cc3ccc(F)cc3)C(C)C)c(=O)[nH]c2c1 (configuration not stated)	1.55	-6.0	69.9*	0.9	i
Cc1onc(-c2ccccc2)c1C(=O)OCC(=O)c1ccccc1	-0.09	1.0	70.8*	0.8	i
CCCOC(=O)c1ccc(Oc2cn[nH]c2-c2ccc(OCC)cc2O)cc1	-0.13	11.0	69.8*	1	i
CCOC(=O)CNC(=O)C(Cc1ccccc1)NS(=O)(=O)c1cccs1 (configuration not stated)	-3.4*	-2.0	-5.1	1	·
CC(=Nc1cccc(C)c1)c1sc2ccccc2c1O	·	1.0	·	·	·
CCCN(CCC)S(=O)(=O)c1ccc(C(=O)N2CC(=O)Nc3ccc(Cl)cc3C2c2ccccc2)cc1 (configuration not stated)	·	·	·	·	i
COCCN1C(=O)C(=O)/C(=C(/O)c2ccccc2)C1c1ccc(C(C)C)cc1 (configuration not stated)	·	·	·	·	i
COc1ccccc1C(=O)Nc1cc(Cl)ccc1O	-0.27	-11.0	9.3	0.9	i
CCOc1ccc(C(=O)Nc2cccc(-c3nc4cc(C)ccc4o3)c2)cc1	·	·	·	·	i

Bioassay records (PubChem)
